Measured values published in ChEMBL document CHEMBL4609978, “Synthesis and evaluation of 2'-dihalo ribonucleotide prodrugs with activity against hepatitis C virus” (Bioorg Med Chem, 2020).
pEC50: −log10 of the molar value. One block for each compound: values may come before it.

How the values were obtained:
Hepatitis C virus [1] = assay: Antiviral activity against HCV genotype 1a H77 infected in human HuH7 replicon cells assessed as inhibition of viral replication after 3 days by luciferase reporter gene assay; type: functional, organism-based, Hepacivirus hominis; conditions: subtype 1a H77, Huh-7, 72 h
How it was run: (§1)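 Stable subgenomic replicon cell lines (genotype 1a-H77 or 1b-Con1) carrying a luciferase reporter; compounds added in DMEM with 5% FBS, cells incubated 3 days with or without compound, then lysed and luciferase activity read; EC50 from nonlinear regression fit to 4-parameter logistic equation.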

Hepatitis C virus [2] = assay: Antiviral activity against HCV genotype 1b Con1 infected in human HuH7 replicon cells assessed as inhibition of viral replication after 3 days by luciferase reporter gene assay; type: functional, organism-based, Hepacivirus hominis; conditions: subtype 1b Con1, Huh-7, 72 h; how it was run: as §1
[3] = Cytotoxicity against human HuH7 cells assessed as reduction in cell viability; type: cell-based, Huh-7; conditions: read-out: TD50 (the source's name)
[4] = Prodrug conversion in Beagle dog liver assessed as nucleotide triphosphate level at 5 mg/kg, po administered as single dose measured after 4 hrs by LC-MS/MS analysis; type: ADME, organism-based, Canis lupus familiaris; conditions: in vivo
[5] = Prodrug conversion in Beagle dog liver assessed as nucleotide triphosphate level at 5 mg/kg, po co-dosed with 5 mg/kg sofosbuvir measured after 4 hrs by LC-MS/MS analysis; type: ADME, organism-based, Canis lupus familiaris; conditions: in vivo
How it was run: (§2)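 Beagle dogs (3 per time point) given single oral prodrug 5 mg/kg in EtOH:PEG-400:Phosal 53 MCT (10:30:60, w/w), cassette-dosed with sofosbuvir 5 mg/kg as internal standard; liver biopsies at 4 or 24 h, flash frozen, triphosphate measured by LC-MS/MS.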

[6] = Prodrug conversion in Beagle dog liver assessed as nucleotide triphosphate level at 5 mg/kg, po administered as single dose measured after 24 hrs by LC-MS/MS analysis; type: ADME, organism-based, Canis lupus familiaris; conditions: in vivo
[7] = Prodrug conversion in Beagle dog liver assessed as nucleotide triphosphate level at 5 mg/kg, po co-dosed with 5 mg/kg sofosbuvir measured after 24 hrs by LC-MS/MS analysis; type: ADME, organism-based, Canis lupus familiaris; conditions: in vivo; how it was run: as §2
[8] = Prodrug conversion in human primary hepatocytes assessed as nucleotide triphosphate level at 100 uM incubated for 4 hrs followed by compound wash-out for 20 hrs and measured following 4 hrs incubation period by LC-MS/MS analysis; type: ADME, cell-based, Hepatocyte
How it was run: (§3)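 Cryopreserved primary human hepatocytes plated ~55,000 viable cells/well on collagen, medium changed after 4–6 h to Williams E maintenance medium with Geltrex 0.35 mg/mL, overnight at 37 °C; prodrug 100 µM for 4 h, then washed; second plate held a further 20 h drug-free; cells washed with ice-cold HBSS, triphosphate measured by LC-MS/MS at 4 or 24 h.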

[9] = Prodrug conversion in human primary hepatocytes assessed as nucleotide triphosphate level at 100 uM incubated for 4 hrs and followed by compound washout for 20 hrs and measured following 24 hrs incubation period by LC-MS/MS analysis; type: ADME, cell-based, Hepatocyte; how it was run: as §3
Hepatitis C virus [10] = assay: Antiviral activity against HCV genotype 1b Con1 over expressing CES1 infected in human HuH7 replicon cells assessed as inhibition of viral replication after 3 days by luciferase reporter gene assay; type: functional, organism-based, Hepacivirus hominis; conditions: subtype 1b Con1, Huh-7, 72 h
[11] = Distribution coefficient, logD of compound by HT-LCMS analysis; type: physicochemical; conditions: octanol/water
[12] = Aqueous solubility of compound in pH 7.4 phosphate buffer; type: physicochemical
[13] = Stability in dog plasma assessed as parent compound remaining after 4 hrs; type: ADME, cell-free, Canis lupus familiaris; conditions: read-out: Stability
How it was run: (§4)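 Prodrug incubated 4 h at 37 °C in dog or human plasma; result given as percent parent remaining.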

[14] = Stability in human plasma assessed as parent compound remaining after 4 hrs; type: ADME, cell-free; conditions: read-out: Stability; how it was run: as §4
[15] = Unbound drug level in dog plasma; type: ADME, cell-free, Canis lupus familiaris
[16] = Unbound drug level in human plasma; type: ADME, cell-free
[17] = Intrinsic clearance in dog hepatocytes; type: ADME, cell-based, Canis lupus familiaris, Hepatocyte; conditions: read-out: CLH (converted)
Hepatitis C virus [18] = assay: Antiviral activity against HCV genotype 1b Con1 expressing wild type NS5B infected in human HuH7 replicon cells assessed as inhibition of viral replication after 4 days by luciferase reporter gene based assay; type: functional, organism-based, Hepacivirus hominis; conditions: subtype 1b Con1, Huh-7, 96 h
Hepatitis C virus [19] = assay: Antiviral activity against HCV genotype 1b Con1 expressing NS5B S282T mutant infected in human HuH7 replicon cells assessed as inhibition of viral replication after 4 days by luciferase reporter gene based assay; type: functional, organism-based, Hepacivirus hominis; conditions: subtype 1b Con1, Huh-7, 96 h
Hepatitis C virus [20] = assay: Antiviral activity against HCV genotype 2a expressing wild type NS5B infected in human HuH7 replicon cells assessed as inhibition of viral replication after 4 days by luciferase reporter gene based assay; type: functional, organism-based, Hepacivirus hominis; conditions: subtype 2a, Huh-7, 96 h
Hepatitis C virus [21] = assay: Antiviral activity against HCV genotype 2a expressing NS5B S282T mutant infected in human HuH7 replicon cells assessed as inhibition of viral replication after 4 days by luciferase reporter gene based assay; type: functional, organism-based, Hepacivirus hominis; conditions: subtype 2a, Huh-7, 96 h
Hepatitis C virus [22] = assay: Antiviral activity against HCV genotype 3a expressing wild type NS5B infected in human HuH7 replicon cells assessed as inhibition of viral replication after 4 days by luciferase reporter gene based assay; type: functional, organism-based, Hepacivirus hominis; conditions: subtype 3a, Huh-7, 96 h
Hepatitis C virus [23] = assay: Antiviral activity against HCV genotype 3a expressing NS5B S282T mutant infected in human HuH7 replicon cells assessed as inhibition of viral replication after 4 days by luciferase reporter gene based assay; type: functional, organism-based, Hepacivirus hominis; conditions: subtype 3a, Huh-7, 96 h
Hepatitis C virus [24] = assay: Antiviral activity against HCV genotype 4a expressing wild type NS5B infected in human HuH7 replicon cells assessed as inhibition of viral replication after 4 days by luciferase reporter gene based assay; type: functional, organism-based, Hepacivirus hominis; conditions: subtype 4a, Huh-7, 96 h
Hepatitis C virus [25] = assay: Antiviral activity against HCV genotype 6a expressing wild type NS5B infected in human HuH7 replicon cells assessed as inhibition of viral replication after 4 days by luciferase reporter gene based assay; type: functional, organism-based, Hepacivirus hominis; conditions: subtype 6a, Huh-7, 96 h
Hepatitis C virus [26] = assay: Potency index, ratio of sofosbuvir EC50 to compound EC50 for HCV genotype 1a H77 infected in human HuH7 replicon cells assessed as inhibition of viral replication after 3 days by luciferase reporter gene assay; type: functional, Hepacivirus hominis, subtype 1a H77, Huh-7
How it was run: (§5)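 Stable subgenomic luciferase-reporter replicon Huh-7 lines, genotype 1a-H77 or 1b-Con1. Test compound and sofosbuvir comparator each run in DMEM with 5% FBS for 3 days. Cells lysed and luciferase activity read. EC50 obtained by nonlinear regression to a 4-parameter logistic equation. Index is sofosbuvir EC50 divided by compound EC50, both from this assay.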

Hepatitis C virus [27] = assay: Potency index, ratio of sofosbuvir EC50 to compound EC50 for HCV genotype 1b Con1 infected in human HuH7 replicon cells assessed as inhibition of viral replication after 3 days by luciferase reporter gene assay; type: functional, Hepacivirus hominis, subtype 1b Con1, Huh-7; how it was run: as §5

Structure (SMILES): CC(C)OC(=O)[C@H](C)N[P@](=O)(OC[C@H]1O[C@@H](n2ccc(=O)[nH]c2=O)[C@](C)(Cl)[C@@H]1O)Oc1ccccc1
- pEC50 (Hepatitis C virus [1]): 6.86
- pEC50 (Hepatitis C virus [2]): 6.78
- CC50 [3]: > 100000 nM

Structure (SMILES): CC(C)OC(=O)[C@H](C)N[P@](=O)(OC[C@H]1O[C@@H](n2ccc(=O)[nH]c2=O)C(Br)(Br)[C@@H]1O)Oc1ccccc1
- pEC50 (Hepatitis C virus [1]): 6.39
- pEC50 (Hepatitis C virus [2]): 6.28
- CC50 [3]: > 100000 nM

- pEC50 (Hepatitis C virus [1]): 5.96
- pEC50 (Hepatitis C virus [2]): 5.86
- Drug metabolism [4]: 0.713 µM
- Drug metabolism [5]: 4.2 µM
- Drug metabolism [6]: 0.244 µM
- Drug metabolism [7]: 3.43 µM
- Drug metabolism [8]: 157 µM
- Drug metabolism [9]: 40 µM
- pEC50 (Hepatitis C virus [10]): 6.79
- logD [11]: 3.3
- solubility [12]: > 200 µM
- remaining at 4 h [13]: 100%
- remaining at 4 h [14]: 100%
- fraction unbound [15]: 0.13
- fraction unbound [16]: 0.193
- CLint scaled [17]: 133 mL/min/kg
Structure (SMILES): CC(C)OC(=O)C(C)(C)NP(=O)(OC[C@H]1O[C@@H](n2ccc(=O)[nH]c2=O)[C@](Cl)(Br)[C@@H]1O)Oc1ccccc1 (stereo not given in full)

Structure (SMILES): CC(C)OC(=O)[C@H](C)N[P@](=O)(OC[C@H]1O[C@@H](n2ccc(=O)[nH]c2=O)[C@@](C)(F)[C@@H]1O)Oc1ccccc1
- pEC50 (Hepatitis C virus [1]): < 5.00
- pEC50 (Hepatitis C virus [2]): < 5.00
- CC50 [3]: > 32000 nM

Structure (SMILES): CC(C)OC(=O)[C@H](C)N[P@](=O)(OC[C@H]1O[C@@H](n2ccc(=O)[nH]c2=O)[C@](Cl)(Br)[C@@H]1O)Oc1ccccc1
- pEC50 (Hepatitis C virus [1]): 6.94
- pEC50 (Hepatitis C virus [2]): 6.83
- CC50 [3]: 80000 nM
- pEC50 (Hepatitis C virus [18]): 7.52
- pEC50 (Hepatitis C virus [19]): 6.79
- pEC50 (Hepatitis C virus [20]): 6.73
- pEC50 (Hepatitis C virus [21]): 6.58
- pEC50 (Hepatitis C virus [22]): 7.50
- pEC50 (Hepatitis C virus [23]): 6.85
- pEC50 (Hepatitis C virus [24]): 7.52
- pEC50 (Hepatitis C virus [25]): 7.64
- Drug metabolism [4]: 0.088 µM
- Drug metabolism [5]: 1.59 µM
- Drug metabolism [6]: 0.049 µM
- Drug metabolism [7]: 1.02 µM
- Drug metabolism [8]: 110 µM
- Drug metabolism [9]: 22 µM
- fraction unbound [15]: 0.213
- fraction unbound [16]: 0.113
- CLint scaled [17]: 113 mL/min/kg

Structure (SMILES): CC(C)OC(=O)[C@H](C)N[P@](=O)(OC[C@H]1O[C@@H](n2ccc(=O)[nH]c2=O)C(Cl)(Cl)[C@@H]1O)Oc1ccccc1
- pEC50 (Hepatitis C virus [1]): 7.37
- pEC50 (Hepatitis C virus [2]): 7.32
- CC50 [3]: > 100000 nM
- Ratio EC50 (Hepatitis C virus [26]): 3 - 4
- Ratio EC50 (Hepatitis C virus [27]): 3 - 4

Structure (SMILES): CC(C)OC(=O)[C@H](C)N[P@](=O)(OC[C@H]1O[C@@H](n2ccc(=O)[nH]c2=O)[C@@](F)(Cl)[C@@H]1O)Oc1ccccc1
- pEC50 (Hepatitis C virus [1]): 7.28
- pEC50 (Hepatitis C virus [2]): 7.21
- CC50 [3]: 11000 nM
- Ratio EC50 (Hepatitis C virus [26]): 3 - 4
- Ratio EC50 (Hepatitis C virus [27]): 3 - 4
